The entries come from a sample that favours hits as a whole.
Mac1 fbg enh – CD11b/CD18-fibrinogen binding enhancement; activation, % at 10 µM; K562 CD11b/CD18 adhesion to fibrinogen, ATPlite luminescence; hit rate 0.07% among 93,000;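 active means 10 µM primary screen giving 50% or more activity, confirmed by 40% or more on retest at that dose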
Ecoli WT expand – growth inhibitors of E. coli BW25113 wild type | OD600 absorbance | growth inhibition, % at 100 µM | hit rate 0.15% among 98,000 | AID 710;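 active means growth inhibition above about 50% at one test dose, limit read from the data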;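 further: growth measured after 20 h incubation at 37 °C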
Mac1 fbg inh – blocks human CD11b/CD18 adhesion to fibrinogen | P05107+P11215 | hit rate 0.54% among 93,000 | K562 CD11b/CD18 adhesion to fibrinogen, ATPlite luminescence; Mn2+ added to activate the integrin | AID 1497 | inhibition, % at 10 µM;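 active means primary inhibition of 50% or more at 10 µM, then 40% or more on retest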
tolC growth inh – blocks growth of E. coli BW25113 tolC mutant. hit rate 2.2% among 65,000. growth inhibition, % at 10 µM (by protocol). OD615;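 active means growth inhibition at or above a cutoff equal to the mean over every tested compound plus 3 SD, cut at about 60% in these data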;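 further: growth measured after 20 h incubation at 37 °C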
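Signal: optical density read at 615 nm; Assay system: E. coli ΔtolC::kan strain BW25113; Times: 20 h incubation with compound, 37 °C; Dosing: 10 µM final, single dose.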
The depositor's hits bear a star; x = no result given.

SMILES	Mac1 fbg enh	Ecoli WT expand	Mac1 fbg inh	tolC growth inh
CCCCCCn1c(NCC)nc2c1c(=O)n(C)c(=O)n2C	-7	-11	73*	9
Cc1ccc(NC(=O)c2ccccc2O)cc1	x	43	x	92*
Cc1ccc(NC(=O)CSc2nc3ccccc3c(=O)n2CCCN2CCCCC2)cc1C	-4	8	3	x
CCCOc1ccccc1Cn1c(=O)oc2ccc(C)cc21	5	2	-40	73*
CCOC(=O)C1=C(N)Oc2c(c(=O)[nH]c3ccccc23)C1c1ccccc1 (stereo unspecified)	-2	-2	-4	x
CCOCCn1c(N2CCN(c3ccccc3)CC2)nc2c1c(=O)n(C)c(=O)n2C	4	3	-41	-2
N#Cc1nc(-c2ccc(OCc3ccccc3)cc2)oc1NCCCn1ccnc1	6	5	27	100*
C=CCn1c(SCC(=O)O)nnc1-c1cccs1	-1	-5	-5	x
CCCCOc1cc(C)nc(NCc2ccccc2)n1	3	5	80	67*
CC1=C(C#N)c2nc(N)c(C#N)c(C)c2/C1=C\c1ccccc1	x	x	x	74*
Cc1csc(NC(=O)Nc2cccc(Cl)c2)n1	x	23	x	33
CCOc1cc(S(=O)(=O)N2CCN(Cc3ccccc3)CC2)ccc1Br	4	1	38	64*
O=C1c2ccccc2C(O)(Cc2ccccc2)N1C1CCCCC1 (stereo unspecified)	5	-4	5	100*
C=C(C)Cn1c(N2CCC(Cc3ccccc3)CC2)nc2c1c(=O)[nH]c(=O)n2C	x	-7	x	92*
COc1cccc(-c2cc(C(=O)N3CC4(C)CC3CC(C)(C)C4)no2)c1 (stereo unspecified)	1	-9	3	80*
Cc1c(NC(=O)C(=O)/C=C(\O)c2ccc(Br)cc2)c(=O)n(-c2ccccc2)n1C	-2	x	-2	x
Cc1cccc(-c2noc(CN(C(=O)CCc3ccccc3)C(C)C)n2)c1	-1	0	2	76*
Cc1ccc(/C=C/C(=O)Nn2cnnc2)cc1	-3	-4	4	x
CC(=O)Nc1ccc(S(=O)(=O)Nc2cccc(-c3nc4ccccc4o3)c2)cc1	-3	5	28	x
COc1ccc(C2CC(c3ccccc3)Nc3nc(NC(=O)c4cccs4)nn32)cc1 (stereo unspecified)	-1	1	30	49
CCOC(=O)c1cc2sc(C)cc2n1CC(=O)Nc1cccc(C)c1C	x	-13	x	0
Clc1ccc(OCCCc2nc(-c3cccnc3)no2)c(Cl)c1	-2	9	16	95*
CSc1nnc(-c2cc3c(s2)-c2ccccc2CC3)o1	5	-15	4	x
COc1ccc(NC(=O)c2cc3c(=O)n(C)c4ccccc4c3n2C)cc1OC	-4	-3	0	75*
CN(CC(=O)Nc1ccncc1)S(=O)(=O)c1ccc(Br)cc1	-3	4	-4	x
SMILES	Mac1 fbg enh	Ecoli WT expand	Mac1 fbg inh	tolC growth inh
Cc1cccc(NC(=O)c2ccc(NS(=O)(=O)c3c(C)noc3C)cc2)c1	3	-1	-7	45
COc1ccc(-n2ncc3c(N(C)C4CCCCC4)ncnc32)cc1	x	x	x	76*
CCCCOc1ccc(S(=O)(=O)N2CCCCCC2)cc1	-1	9	36	62*
O=C(CSc1ccc2ccccc2c1)Nc1ccncc1	-5	8	86*	x
O=S1(=O)Nc2c(ccc3cccnc23)-c2ccccc21	1	80*	5	100*
O=C(NNC(=O)C1CC2CCC1C2)c1sc2ccccc2c1Cl (stereo unspecified)	3	x	9	x
CCOc1ccccc1Cn1c(=O)oc2ccc(C)cc21	x	x	x	38
Cc1ccc(OCC(=O)Nc2ccc(S(=O)(=O)Nc3onc(C)c3C)cc2)cc1	x	-3	x	9
O=C1c2ccccc2C(=O)N1CSc1ncccn1	-3	1	-2	-12
COc1cc(NC(=O)c2cc3c(=O)n(C)c4ccccc4c3n2C)cc(OC)c1OC	52	-6	16	-11
Cc1ccc(-c2nnc(SCC(=O)N3CC(C)CC(C)C3)o2)cc1C (stereo unspecified)	x	-8	x	97*
O=C(CN1C(=O)C2CC=CCC2C1=O)Nc1nc2ccccc2[nH]1 (stereo unspecified)	0	-7	-24	-6
CCC(SC1=N/C(=C/c2ccccc2OC)C(=O)N1c1ccccc1)C(=O)Nc1cc(C)on1 (stereo unspecified)	22	-12	2	x
CCOc1ccc(C(=O)Nc2ccc(S(=O)(=O)N3CCOCC3)cc2)cc1OCC	6	-1	8	3
COc1ccc(C2(O)CC3CCC(C2)N3c2cc(C)nc(-c3ccccc3)n2)cc1 (stereo unspecified)	-3	2	7	87*
COc1ccc(NS(=O)(=O)c2ccc(NC(=S)NC(=O)c3ccc(Br)cc3)cc2)nn1	-3	x	1	x
Cc1[nH]c(=O)c(C(=O)/C=C/c2ccccc2F)c2c1CCCC2	x	-1	x	x
Oc1c(CN2CCN(c3ccccn3)CC2)cc(Cl)c2cccnc12	2	54*	-29	98*
COc1ccc(C(=O)C(CN2CCOCC2)c2ccccc2)cc1F (stereo unspecified)	-2	15	-11	78*
O=C(COc1cccc(C(F)(F)F)c1)Nc1ccc(S(=O)(=O)N2CCCC2)cc1	3	-7	27	64*
CCc1ccccc1NS(=O)(=O)c1ccc(SC)cc1	1	9	-3	73*
Cc1c(Cl)cccc1NC(=S)NN1CCOCC1	3	6	-6	x
Fc1ccc(C(c2ccc(F)cc2)N2CCN(C/C=C/c3ccccc3)CC2)cc1	x	x	x	76*
CCN(CC)C(=O)c1sc(NC(=O)C(Sc2ccccc2)c2ccccc2)c(C(=O)OC(C)C)c1C (stereo unspecified)	0	-18	8	x
COc1ccc(Cl)cc1N(C)C(=O)CCc1nc(-c2ccc(C)cc2)no1	-2	-24	1	90*
SMILES	Mac1 fbg enh	Ecoli WT expand	Mac1 fbg inh	tolC growth inh
Cc1ccc(O)c(C(=O)CC(=O)c2cccc(F)c2)c1	0	16	54	100*
CCCN1CNC(=S)N(c2ccccc2OCC)C1	0	x	4	x
CC1=C(C(=O)Nc2ccccc2C)C(c2ccc(C)o2)NC(=S)N1 (stereo unspecified)	2	x	9	x
Cc1cc(=O)[nH]c(N2CCc3ccccc3C2)n1	5	2	-2	x
O=C(NCc1ccccc1)c1c[nH]c2ccc(S(=O)(=O)Nc3ccc4c(c3)OCCO4)cc2c1=O	1	-14	-10	61*
Clc1ccc(Nc2ccc(-n3ccnc3)nn2)cc1Cl	3	-2	-3	x
Fc1ccc(Cn2ccc(-c3cnc(-c4ccccc4)s3)n2)cc1	-4	3	56*	x
Cc1ccc(S(=O)(=O)N2CCSC2c2ccco2)cc1 (stereo unspecified)	1	-1	-7	-4
N#C/C(=N\Nc1cccc(Cl)c1)C(=O)c1ccccc1	-11	0	98*	x
Cc1cc(/C=N/n2cnnc2)c(C)n1-c1ccc(OCc2ccc(Cl)cc2Cl)cc1	-8	5	99*	x
O=C(Nc1nc(-c2ccccc2)cs1)c1cccs1	-3	-8	34	98*
Cc1ccc(CS(=O)(=O)CCC(=O)N2CCOCC2)cc1	x	0	x	-13
O=C(Nc1nnc(-c2ccccc2)o1)Nc1ccccc1Cl	-2	-3	34	29

From PubChem
